Publication PMC9066701 (RSC Advances, 2019)
Like-named read-outs stand apart in the source and are kept apart here.

Columns and labels:
[1] = system: HepG-2 human hepatocellular carcinoma cell line; experiment: MTT cytotoxicity assay, HepG-2; type: cell-based; conditions: read-out: IC50 HepG-2
Outline: (§1)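 Adherent cells kept in DMEM with 10% FBS at 37 °C, 5% CO2, seeded at 5 × 10^3 cells per well and left overnight. Test compound in DMF diluted in medium (DMF final < 0.4%) for 48 h at 37 °C. MTT (5 mg mL−1) added for 4 h, formazan dissolved in DMSO, A570 read. IC50 from % inhibition versus log concentration; cisplatin run as reference.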

[2] = system: BGC803 human gastric cancer cell line; experiment: MTT cytotoxicity assay, BGC803; type: cell-based; conditions: read-out: IC50 BGC803
Outline: as §1

[3] = system: MCF-7 human breast carcinoma cell line; experiment: MTT cytotoxicity assay, MCF-7; type: cell-based; conditions: read-out: IC50 MCF-7
Outline: as §1

HepG-2 cells [4] = experiment: Mitochondrial membrane potential by JC-1 staining; type: cell-based, human; conditions: HepG-2, 30 μM, 48 hours, negative control 5.42
[5] = system: NCI-H460 large cell lung cancer cell line; experiment: MTT cytotoxicity assay, NCI-H460; type: cell-based; conditions: read-out: IC50 NCI-H460
Outline: as §1

[6] = system: SGC7901 gastric cancer cell line; experiment: MTT cytotoxicity assay, SGC7901; type: cell-based; conditions: read-out: IC50 SGC7901, 48 h drug exposure
Outline: as §1

HepG-2 cells [7] = experiment: Annexin V-FITC/PI apoptosis assay by flow cytometry; type: cell-based, human; conditions: HepG-2, 50 μM, 24 hours
[8] = system: HUVEC human umbilical vein endothelial cell line; experiment: MTT cytotoxicity assay, HUVEC; type: cell-based; conditions: read-out: IC50 HUVEC, 48 h drug exposure, normal cells
Outline: as §1

[9] = system: SGC7901/CDDP cisplatin-resistant gastric cancer cell line; experiment: MTT cytotoxicity assay, SGC7901/CDDP; type: cell-based; conditions: read-out: IC50 SGC7901/CDDP, 48 h drug exposure
Outline: as §1

[10] = reported for kiteplatin; same experimental conditions; cited from earlier work
[11] = PBS, 37 °C, pH 7.0; cited from earlier work

| Compound | Red-green fluorescence ratio (FL2/FL1) (HepG-2 cells [4]) | IC50 ([1]; MTT assay, 48 h drug exposure) [µM] | IC50 ([2]; MTT assay, 48 h drug exposure) [µM] | IC50 ([3]; MTT assay, 48 h drug exposure) [µM] | IC50 ([5]; MTT assay, 48 h drug exposure) [µM] | also measured |
| --- | --- | --- | --- | --- | --- | --- |
| O=C(O)C(Cl)Cl [DCA, Dichloroacetate] | 4.17 |  |  |  |  | IC50 ([1]; Homo sapiens, HepG2, 48 h): > 100 µM; IC50 ([2]; Homo sapiens, BGC803, 48 h): > 100 µM; IC50 ([3]; Homo sapiens, MCF7, 48 h): > 100 µM; IC50 ([5]; Homo sapiens, NCI-H460, 48 h): > 100 µM |
| N.N.O=C([O-])C1(C(=O)[O-])CCC1.[Pt+2] [Carboplatin, carboplatin] | 2.56 | 42.3 ± 2.55 | 77.1 ± 5.35 | 179 ± 10.6 | 52.9 ± 4.98 |  |
| N.N.[Cl][Pt][Cl] [Cisplatin, cisplatin] | 0.54 | 27.8 ± 2.56 | 21.6 ± 1.35 | 29.2 ± 1.38 | 14.8 ± 1.35 | IC50 [6]: 9.96 ± 0.87 µM; apoptotic rate (early + late) (HepG-2 cells [7]): 28.79%; IC50 [8]: 36.9 ± 2.23 µM; IC50 [9]: 35.6 ± 2.55 µM |
| NC1CCC(N)CC1.[Cl][Pt+2][Cl] (stereo not shown) [kiteplatin] |  |  |  |  |  | half-life [10]: 60 min |
| ct-[Pt(NH3)2(TFA)2(CBCDA)] [ct-[Pt(NH3)2(TFA)2(CBCDA)] (5)] |  |  |  |  |  | t1/2 [11]: 142 min |
| N#CC(C#N)=NNc1cccc(Cl)c1 [CCCP, carbonylcyanide-m-chlorophenylhydrazone] | 0.04 |  |  |  |  |  |
| O=C1[O][Pt]2([NH][C@@H]3CCCC[C@H]3[NH]2)[O]C1=O [Oxaliplatin, oxaliplatin] | 0.94 | 26.5 ± 2.55 | 29.1 ± 1.65 | 41.3 ± 3.43 | 13.4 ± 1.13 | IC50 [6]: 13.5 ± 1.55 µM; apoptotic rate (early + late) (HepG-2 cells [7]): 21.74%; IC50 [8]: 51 ± 4.42 µM; IC50 [9]: 99.4 ± 5.23 µM |
